# Experimental data as given in ChEMBL document CHEMBL4842312, “Phenoxazine nucleoside derivatives with a multiple activity against RNA and DNA viruses” (Eur J Med Chem, 2021).
# What was measured:
# HEp-2 = experiment: Cytotoxicity in human Hep2 cells assessed as reduction in cell viability measured after 3 days by beckman coulter counting method; type: functional; conditions: HEp-2, 72 h, time 3 day
# Summary of the method: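 Hep2 cells seeded at 5 × 10³ cells/well and allowed to grow 24 h, then exposed to compound dilutions starting at 100 μM for 3 days at 37 °C. Cell number measured by Coulter counter.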
# Influenza A virus = experiment: Antiviral activity against Influenza A virus (H1N1) infected in MDCK cells assessed as reduction in cytopathic effect preincubated with cells for 1 hrs followed by viral addition and measured after 24 hrs by Reed-Muench method; type: functional, organism-based
# Summary of the method: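 MDCK monolayers were pre-incubated 1 h at 37 °C with 3-fold compound dilutions (from 2 mg/mL DMSO stock), then infected at MOI 1 for 24 h. Supernatant yield was titrated by 10-fold dilutions on fresh MDCK for 72 h. Titre was read by hemagglutination with 1% chicken erythrocytes and calculated by Reed-Muench as TID50 per 100 μL.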
# HEL = experiment: Cytotoxicity against human HEL cells assessed as reduction in cell viability measured after 3 days by beckman coulter counting method; type: cell-based; conditions: 72 h, time 3 day
# Summary of the method: (§1)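 Cells were seeded at 5 × 10³/well, grown 24 h, then exposed to compound from 100 μM downward for 3 days at 37 °C. Cell number was counted with a Coulter counter.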
# SARS-CoV-2 = experiment: Antiviral activity against SARS COV-2 infected in monkey vero cells assessed as reduction in virus-induced cytopathic effect preincubated with virus for 1 hr followed by cell infection and measured after 5 days by microscopic analysis; type: functional, organism-based; conditions: Severe acute respiratory syndrome coronavirus 2, Vero
# [1] = Selectivity index, ratio of CC50 for pig PEK cells to EC50 for Antiviral activity against Tick-borne virus encephalitis infected in pig PEK cells; type: toxicity, cell-based; conditions: read-out: Ratio CC50/EC50
# MDCK = experiment: (§2) Cytotoxicity in dog MDCK cells assessed as reduction in cell viability measured after 3 days by beckman coulter counting method; type: cell-based, Canis lupus familiaris; conditions: mdck, 72 h, time 3 day; summary of the method: as §1
# Vero = experiment: (§3) Cytotoxicity in African green monkey Vero cells assessed as reduction in cell viability measured after 5 days by resazurin dye based assay; conditions: chlorocebus sabaeus, vero, 120 h; time 5 day
# Summary of the method: (§4)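 Cells (about 10⁵/well, 5% FBS) were added to two-fold compound dilutions (eight concentrations from 100 μM; DMSO control) and held 5 days at 36.5 °C in CO2. Medium was then replaced with resazurin (25 μg/mL) for 4 h and stopped with SDS. Fluorescence was read at Ex 525 / Em 580–640 nm, with background wells without resazurin subtracted. Done in two replicates; CC50 calculated.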
# Chikungunya virus = experiment: Antiviral activity against Chikungunya virus infected in African green monkey Vero cells assessed as reduction in virus plaque formation preincubated with virus for 1 hr followed by cell infection and measured after 1 hr by crystal violet staining based assay; type: functional, organism-based
# Human betaherpesvirus 5 [2] = experiment: Antiviral activity against Human cytomegalovirus Davis; type: functional, organism-based; conditions: Human betaherpesvirus 5, Davis
# Summary of the method: (§5)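 Confluent HEL cultures received 100 CCID50 or 20 PFU of virus, with 2 h adsorption before inoculum removal. Cells were then incubated with compound from 100 μM downward. Cytopathicity or plaques were scored once untreated infected controls reached completion.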
# Human alphaherpesvirus 3 [3] = experiment: Antiviral activity against thymidine kinase positive Varicella zoster virus; type: functional, organism-based; summary of the method: as §5
# [4] = tested on: Omsk hemorrhagic fever virus; experiment: Antiviral activity against Omsk hemorrhagic fever virus infected in pig PEK cells assessed as reduction in virus plaque formation preincubated with virus for 1 hr followed by cell infection and measured after 1 hr by crystal violet staining based assay; type: functional, organism-based
# [5] = tested on: Respiratory syncytial virus; experiment: Antiviral activity against Respiratory syncytial virus assessed as reduction in virus-induced cytopathic effect by MTS assay; type: functional, organism-based; conditions: human respiratory syncytial virus
# [6] = Selectivity index, ratio of CC50 for African green monkey Vero cells to EC50 for Antiviral activity against Chikungunya virus infected in African green monkey Vero cells; type: toxicity; conditions: read-out: Ratio CC50/EC50
# [7] = Cytotoxicity in pig PEK cells assessed as reduction in cell viability measured after 5 days by resazurin dye based assay; design: species or system Sus scrofa, Kidney; conditions: 120 h, time 5 day; summary of the method: as §4
# [8] = Selectivity index, ratio of CC50 for pig PEK cells to EC50 for Antiviral activity against Powassan virus infected in pig PEK cells; type: toxicity, cell-based; conditions: read-out: Ratio CC50/EC50
# Powassan virus = experiment: Antiviral activity against Powassan virus infected in pig PEK cells assessed as reduction in virus plaque formation preincubated with virus for 1 hr followed by cell infection and measured after 1 hr by crystal violet staining based assay; type: functional, organism-based
# [9] = tested on: Tick-borne encephalitis virus; experiment: Antiviral activity against Tick-borne encephalitis virus infected in pig PEK cells assessed as reduction in virus plaque formation preincubated with virus for 1 hr followed by cell infection and measured after 1 hr by crystal violet staining based assay; type: functional, organism-based
# Human betaherpesvirus 5 [10] = experiment: Antiviral activity against Human cytomegalovirus AD169; type: functional, organism-based; conditions: Human betaherpesvirus 5, AD169; summary of the method: as §5
# Human alphaherpesvirus 3 [11] = experiment: Antiviral activity against thymidine kinase deficient Varicella zoster virus; type: functional, organism-based; summary of the method: as §5
# [12] = Selectivity index, ratio of CC50 for pig PEK cells to EC50 for Antiviral activity against Omsk hemorrhagic fever virus infected in pig PEK cells; type: toxicity, cell-based; conditions: read-out: Ratio CC50/EC50
# [13] = Selectivity index, ratio of CC50 for human HEL cells to EC50 for antiviral activity against thymidine kinase positive Varicella zoster virus; type: toxicity; conditions: read-out: Ratio CC50/EC50
# [14] = Selectivity index, ratio of CC50 for human HEL cells to EC50 for antiviral activity against thymidine kinase deficient Varicella zoster virus; type: toxicity; conditions: read-out: Ratio CC50/EC50
# [15] = Selectivity index, ratio of CC50 for human HEL cells to EC50 for Antiviral activity against Human cytomegalovirus Davis; type: toxicity; conditions: read-out: Ratio CC50/EC50
# [16] = Selectivity index, ratio of CC50 for human HEL cells to EC50 for Antiviral activity against Human cytomegalovirus AD169; type: toxicity; conditions: read-out: Ratio CC50/EC50
# Human alphaherpesvirus 3 [17] = experiment: Antiviral activity against Varicella zoster virus assessed as inhibition of viral replication; type: functional, organism-based
# Human betaherpesvirus 5 [18] = experiment: Antiviral activity against cytomegalovirus infected in HEL cells assessed as reduction in viral plaque formation; type: functional
# Summary of the method: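 Confluent HEL cultures infected with 20 PFU of CMV (AD-169 or Davis), 2 h adsorption, inoculum removed, then compounds added at varying concentrations from 100 μM. Plaques scored once complete in untreated infected controls.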
# Human alphaherpesvirus 1 = experiment: Antiviral activity against Herpes simplex virus 1 infected in HEL cells assessed as reduction in viral plaque formation; type: functional; summary of the method: as §5
# Human alphaherpesvirus 2 = experiment: Antiviral activity against Herpes simplex virus 2 infected in HEL cells assessed as reduction in viral plaque formation; type: functional; summary of the method: as §5
# Human alphaherpesvirus 3 [19] = experiment: Antiviral activity against Varicella zoster virus infected in HEL cells assessed as reduction in viral plaque formation; type: functional; summary of the method: as §5
# [20] = Selectivity index, ratio of CC50 for dog MDCK cells to EC50 for Influenza A virus (A/California/07/09(H1N1)) infected in MDCK cells; type: toxicity, cell-based; conditions: read-out: Ratio CC50/EC50
# [21] = as §2; type: cell-based, Canis lupus familiaris; conditions: MDCK cells, time 3 day; summary of the method: as §1
# [22] = as §3; conditions: chlorocebus sabaeus, Vero cells; time 5 day; summary of the method: as §4
# [23] = Selectivity index, ratio of CC50 for human Hep2 cells to EC50 for Respiratory syncytial virus; type: toxicity; conditions: read-out: Ratio CC50/EC50
Compound,CC50 (HEp-2),EC50 (Influenza A virus),CC50 (HEL),EC50 (SARS-CoV-2),selectivity ratio [1],CC50 (MDCK),CC50 (Vero),EC50 (Chikungunya virus),EC50 (Human betaherpesvirus 5 [2]),EC50 (Human alphaherpesvirus 3 [3]),EC50 [4],EC50 [5],selectivity ratio [6],CC50 [7],selectivity ratio [8],EC50 (Powassan virus),EC50 [9],EC50 (Human betaherpesvirus 5 [10]),EC50 (Human alphaherpesvirus 3 [11]),selectivity ratio [12],further results
CN1c2ccccc2Oc2cn(COCCO)c(=O)nc21,> 100 µM,33 µM,> 100 µM,> 100 µM,> 6,> 100 µM,> 100 µM,15 µM,> 100 µM,> 100000 nM,4.5 µM,> 100 µM,> 6,> 100 µM,> 7,13.5 µM,16 µM,> 100 µM,> 100 µM,> 22,–
CCCCCCCCOc1ccc2c(c1)Nc1nc(=O)n([C@H]3C[C@H](O)[C@@H](CO)O3)cc1O2,> 100 µM,82 µM,> 100 µM,> 100 µM,> 35,> 100 µM,> 100 µM,2.5 µM,42.3 µM,420 nM,–,> 100 µM,> 40,> 100 µM,> 66,1.5 µM,2.8 µM,54.7 µM,15.9 µM,–,selectivity ratio [13]: > 238; selectivity ratio [14]: > 6; selectivity ratio [15]: > 2; selectivity ratio [16]: > 2
CCCCCCCc1cc2cn([C@H]3C[C@H](O)[C@@H](CO)O3)c(=O)nc2o1,–,–,–,–,–,–,–,–,–,–,–,–,–,–,–,–,–,–,–,–,EC50 (Human alphaherpesvirus 3 [17]): 27 nM
Cc1cn2c(=O)c3ncn(COC(CO)CO)c3nc2[nH]1,–,–,–,–,–,–,–,–,–,–,–,–,–,–,–,–,–,–,–,–,MIC (Human betaherpesvirus 5 [18]): 14.3 µM; MIC (Human alphaherpesvirus 1): 0.07 µM; MIC (Human alphaherpesvirus 2): 0.07 µM; MIC (Human alphaherpesvirus 3 [19]): 14.3 µM
O=c1[nH]c(=O)n([C@H]2C[C@H](O)[C@@H](CO)O2)cc1/C=C/Br [BRIVUDINE],–,–,> 300 µM,–,–,–,–,–,–,34 nM,–,–,–,–,–,–,–,–,0.42 µM,–,EC50 (Human alphaherpesvirus 3 [17]): 3400 nM
Nc1nc2c(ncn2COCCO)c(=O)[nH]1 [ACYCLOVIR],–,–,> 300 µM,–,–,–,–,–,–,–,–,–,–,–,–,–,–,–,–,–,EC50 (Human alphaherpesvirus 3 [17]): 9 nM
COc1ccc(C(OCCOCn2cc3c(nc2=O)N(C)c2ccccc2O3)(c2ccccc2)c2ccc(OC)cc2)cc1,> 100 µM,79 µM,> 100 µM,> 100 µM,> 6,> 100 µM,> 100 µM,6.1 µM,44.7 µM,> 20000 nM,3.1 µM,> 100 µM,> 16,> 100 µM,> 12,8 µM,16 µM,48.9 µM,> 20 µM,> 32,selectivity ratio [15]: > 2; selectivity ratio [16]: > 2
Cc1cn2c(=O)c3ncn(COCCO)c3nc2[nH]1,–,–,–,–,–,–,–,–,–,–,–,–,–,–,–,–,–,–,–,–,MIC (Human alphaherpesvirus 1): 1.52 µM; MIC (Human alphaherpesvirus 2): 1.52 µM
CCCCCCCCCCOc1ccc2c(c1)Nc1nc(=O)n([C@H]3C[C@H](O)[C@@H](CO)O3)cc1O2,> 100 µM,3.4 µM,50.3 µM,> 100 µM,–,> 100 µM,> 100 µM,–,10.4 µM,680 nM,–,> 100 µM,–,> 100 µM,> 22,4.4 µM,40 µM,> 100 µM,15.2 µM,–,selectivity ratio [14]: 3; selectivity ratio [20]: > 29; selectivity ratio [15]: 5
O=c1nc2c(cn1COCCO)Oc1ccccc1N2,> 100 µM,25 µM,> 100 µM,> 100 µM,> 4,> 100 µM,> 100 µM,28 µM,> 100 µM,> 100000 nM,7.2 µM,> 100 µM,> 3,> 100 µM,–,> 50 µM,23.6 µM,> 100 µM,> 100 µM,> 13,–
O=c1nc2c(cn1[C@H]1C=C[C@@H](O)C1)Oc1ccccc1N2,80 µM,–,> 100 µM,> 100 µM,–,–,–,–,> 100 µM,> 100000 nM,–,11 µM,–,–,–,–,–,> 20 µM,64.4 µM,–,CC50 at 72 h [21]: > 100 µM; CC50 at 120 h [22]: > 100 µM; selectivity ratio [23]: 7
COc1ccc(C(OCCOCn2cc3c(nc2=O)Nc2ccccc2O3)(c2ccccc2)c2ccc(OC)cc2)cc1,> 100 µM,14 µM,> 100 µM,> 100 µM,> 2,> 100 µM,> 100 µM,> 50 µM,> 100 µM,> 100000 nM,21.4 µM,> 100 µM,–,> 100 µM,> 5,21 µM,36 µM,> 100 µM,> 100 µM,> 4,–
